{
  "source": "ChEMBL document CHEMBL1158358",
  "about": "“Synthesis, antimicrobial and cytotoxic activities of some 5-arylidene-4-thioxo-thiazolidine-2-ones” (Eur J Med Chem, 2009)",
  "type_in_all_cases": "functional",
  "key": {"Staphylococcus aureus [1]": {"test_system": "Staphylococcus aureus", "experiment": "Antimicrobial activity against multidrug-resistant Staphylococcus aureus H.C. 21141 isolate after 20 hrs by twofold serial dilution technique", "details": "H.C. 21141, 20 h", "outline": "(§1)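 Twofold serial dilution MIC in agar plates against Gram-positive strains and multidrug-resistant clinical isolates. Inoculum applied was 10⁵ CFU/plate. Plates with culture medium plus DMSO served as negative control. MIC was read after incubation at 35 °C for 20 h.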"}, "Bacillus subtilis [2]": {"test_system": "Bacillus subtilis", "experiment": "Antimicrobial activity against Bacillus subtilis UFPEDA 16 at 10 ug/disk after 24 hrs by disk diffusion method", "details": "UFPEDA 16, 24 h, read-out: IZ"}, "Enterococcus faecalis [3]": {"test_system": "Enterococcus faecalis", "experiment": "Antimicrobial activity against Enterococcus faecalis UFPEDA 138 after 20 hrs by twofold serial dilution technique", "details": "UFPEDA 138, 20 h", "outline": "(§2)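 MIC was determined by twofold serial dilution. Bacteria were tested in plates at 10⁵ CFU/plate and read after 20 h. C. albicans was tested in tubes at 10³ CFU/tube and read after 48 h. All incubations were at 35 °C. Medium plus DMSO served as the negative control.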"}, "Enterococcus faecalis [4]": {"test_system": "Enterococcus faecalis", "experiment": "Antimicrobial activity against multidrug-resistant Enterococcus faecalis H.C. 21752 isolate after 20 hrs by twofold serial dilution technique", "details": "H.C. 21752, 20 h", "outline": "as §1"}, "Staphylococcus aureus [5]": {"test_system": "Staphylococcus aureus", "experiment": "Antimicrobial activity against multidrug-resistant Staphylococcus aureus H.C. 20981 isolate after 20 hrs by twofold serial dilution technique", "details": "H.C. 20981, 20 h", "outline": "as §1"}, "Enterococcus faecalis [6]": {"test_system": "Enterococcus faecalis", "experiment": "Antimicrobial activity against multidrug-resistant Enterococcus faecalis H.C. 24708 isolate after 20 hrs by twofold serial dilution technique", "details": "H.C. 24708, 20 h", "outline": "as §1"}, "Staphylococcus aureus [7]": {"test_system": "Staphylococcus aureus", "experiment": "Antimicrobial activity against Staphylococcus aureus UFPEDA 01 after 20 hrs by twofold serial dilution technique", "details": "UFPEDA 01, 20 h", "outline": "as §1"}, "Enterococcus faecalis [8]": {"test_system": "Enterococcus faecalis", "experiment": "Antimicrobial activity against Enterococcus faecalis UFPEDA 138 at 10 ug/disk after 24 hrs by disk diffusion method", "details": "UFPEDA 138, 24 h, read-out: IZ"}, "Staphylococcus aureus [9]": {"test_system": "Staphylococcus aureus", "experiment": "Antimicrobial activity against multidrug-resistant Staphylococcus aureus H.C. 20794 isolate after 20 hrs by twofold serial dilution technique", "details": "H.C. 20794, 20 h", "outline": "as §1"}, "Micrococcus luteus [10]": {"test_system": "Micrococcus luteus", "experiment": "Antimicrobial activity against Micrococcus luteus UFPEDA 06 after 20 hrs by twofold serial dilution technique", "details": "UFPEDA 06, 20 h", "outline": "as §2"}, "Staphylococcus aureus [11]": {"test_system": "Staphylococcus aureus", "experiment": "Antimicrobial activity against Staphylococcus aureus UFPEDA 01 at 10 ug/disk after 24 hrs by disk diffusion method", "details": "UFPEDA 01, 24 h, read-out: IZ"}, "Escherichia coli": {"test_system": "Escherichia coli", "experiment": "Antimicrobial activity against Escherichia coli UFPEDA 224 at 10 ug/disk after 24 hrs by disk diffusion method", "details": "UFPEDA 224, 24 h, read-out: IZ", "outline": "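Preliminary screen: 6 mm paper disks bearing the agent placed on agar plates inoculated with a standardized microbial suspension. Negative control was DMSO-only disks. Inhibition zones are means of n = 3; no zone or a mean zone below 7 mm was scored as no sensitivity.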"}, "Staphylococcus [12]": {"test_system": "Staphylococcus", "experiment": "Antimicrobial activity against coagulase-negative Staphylococcus H.A.M. 278 isolate after 20 hrs by twofold serial dilution technique", "details": "H.A.M. 278, 20 h", "outline": "as §2"}, "Enterococcus faecalis [13]": {"test_system": "Enterococcus faecalis", "experiment": "Antimicrobial activity against multidrug-resistant Enterococcus faecalis H.C. 21944 isolate after 20 hrs by twofold serial dilution technique", "details": "H.C. 21944, 20 h", "outline": "as §1"}, "Staphylococcus [14]": {"test_system": "Staphylococcus", "experiment": "Antimicrobial activity against coagulase-negative Staphylococcus H.A.M. 338 isolate after 20 hrs by twofold serial dilution technique", "details": "H.A.M. 338, 20 h", "outline": "as §2"}, "Staphylococcus aureus [15]": {"test_system": "Staphylococcus aureus", "experiment": "Antimicrobial activity against multidrug-resistant Staphylococcus aureus H.C. 20489 isolate after 20 hrs by twofold serial dilution technique", "details": "H.C. 20489, 20 h", "outline": "as §1"}, "Bacillus subtilis [16]": {"test_system": "Bacillus subtilis", "experiment": "Antimicrobial activity against Bacillus subtilis UFPEDA 16 after 20 hrs by twofold serial dilution technique", "details": "UFPEDA 16, 20 h", "outline": "as §2"}, "Staphylococcus aureus [17]": {"test_system": "Staphylococcus aureus", "experiment": "Antimicrobial activity against multidrug-resistant Staphylococcus aureus H.C. 21036 isolate after 20 hrs by twofold serial dilution technique", "details": "H.C. 21036, 20 h", "outline": "as §1"}, "Micrococcus luteus [18]": {"test_system": "Micrococcus luteus", "experiment": "Antimicrobial activity against Micrococcus luteus UFPEDA 06 at 10 ug/disk after 24 hrs by disk diffusion method", "details": "UFPEDA 06, 24 h, read-out: IZ"}, "[19]": {"test_system": "Mycolicibacterium smegmatis", "experiment": "Antimicrobial activity against Mycobacterium smegmatis UFPEDA 71 after 20 hrs by twofold serial dilution technique", "details": "UFPEDA 71, 20 h", "outline": "as §2"}, "Enterococcus faecalis [20]": {"test_system": "Enterococcus faecalis", "experiment": "Antimicrobial activity against multidrug-resistant Enterococcus faecalis H.C. 24962 isolate after 20 hrs by twofold serial dilution technique", "details": "H.C. 24962, 20 h", "outline": "as §1"}, "Staphylococcus aureus [21]": {"test_system": "Staphylococcus aureus", "experiment": "Antimicrobial activity against multidrug-resistant Staphylococcus aureus H.C. 20905 isolate after 20 hrs by twofold serial dilution technique", "details": "H.C. 20905, 20 h", "outline": "as §1"}},
  "data": [
    {"smiles": "CC1(C)S[C@@H]2[C@H](NC(=O)[C@H](N)c3ccccc3)C(=O)N2[C@H]1C(=O)O", "note": "[AMPICILLIN]", "values": [
      {"measurement": "MIC", "setting": "Staphylococcus aureus [1]", "value": "≤ 1", "unit": "µg/mL"},
      {"measurement": "zone of inhibition at 10 µg/disc", "setting": "Bacillus subtilis [2]", "value": 28, "unit": "mm"},
      {"measurement": "MIC", "setting": "Enterococcus faecalis [3]", "value": 2, "unit": "µg/mL"},
      {"measurement": "MIC", "setting": "Enterococcus faecalis [4]", "value": 2, "unit": "µg/mL"},
      {"measurement": "MIC", "setting": "Staphylococcus aureus [5]", "value": 2, "unit": "µg/mL"},
      {"measurement": "MIC", "setting": "Enterococcus faecalis [6]", "value": 2, "unit": "µg/mL"},
      {"measurement": "MIC", "setting": "Staphylococcus aureus [7]", "value": 2, "unit": "µg/mL"},
      {"measurement": "zone of inhibition at 10 µg/disc", "setting": "Enterococcus faecalis [8]", "value": 24, "unit": "mm"},
      {"measurement": "MIC", "setting": "Staphylococcus aureus [9]", "value": 2, "unit": "µg/mL"},
      {"measurement": "MIC", "setting": "Micrococcus luteus [10]", "value": 2, "unit": "µg/mL"},
      {"measurement": "zone of inhibition at 10 µg/disc", "setting": "Staphylococcus aureus [11]", "value": 38, "unit": "mm"},
      {"measurement": "zone of inhibition at 10 µg/disc", "setting": "Escherichia coli", "value": 20, "unit": "mm"},
      {"measurement": "MIC", "setting": "Staphylococcus [12]", "value": "≤ 1", "unit": "µg/mL"},
      {"measurement": "MIC", "setting": "Enterococcus faecalis [13]", "value": "≤ 1", "unit": "µg/mL"},
      {"measurement": "MIC", "setting": "Staphylococcus [14]", "value": "≤ 1", "unit": "µg/mL"},
      {"measurement": "MIC", "setting": "Staphylococcus aureus [15]", "value": "≤ 1", "unit": "µg/mL"},
      {"measurement": "MIC", "setting": "Bacillus subtilis [16]", "value": 2, "unit": "µg/mL"},
      {"measurement": "MIC", "setting": "Staphylococcus aureus [17]", "value": 32, "unit": "µg/mL"},
      {"measurement": "zone of inhibition at 10 µg/disc", "setting": "Micrococcus luteus [18]", "value": 45, "unit": "mm"},
      {"measurement": "MIC", "setting": "[19]", "value": 64, "unit": "µg/mL"},
      {"measurement": "MIC", "setting": "Enterococcus faecalis [20]", "value": 2, "unit": "µg/mL"},
      {"measurement": "MIC", "setting": "Staphylococcus aureus [21]", "value": 64, "unit": "µg/mL"}
    ]}
  ]
}
